Reference: ChEMBL document CHEMBL3046176, “Synthesis, crystal structure, and biological activities of 2-cyanoacrylates containing furan or tetrahydrofuran moieties” (2007)

Assays:
Type in all cases: functional
Tobacco mosaic virus = experiment: Antiviral activity against Tobacco mosaic virus (TMV) inoculated in fresh tobacco leaf at 100 mg/L by half-leaf method
In short: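 Half-leaf method on tobacco leaves at the 5-6 growth stage. Leaves were inoculated with TMV by juice-leaf rubbing at 5.88 × 10-2 µg/mL and cut along the main vein. One half was immersed in test solution and the other in double distilled water for 20 min, then cultured at 25 °C for 72 h, in triplicate. Inhibition = 100(CK − A)/CK, from average lesion counts.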

Brassica napus [1] = experiment: Herbicidal activity against rape Brassica napus (oilseed rape) assessed as herbicidal damage at 1.5 kg/ha measured after preemergence treatment; details: pre-emergence
In short: (§1)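 Seeds were sown in 6 cm boxes of artificial mixed soil, covered with plastic film until emergence, and grown in a greenhouse. Sprays were applied right after sowing (preemergence) or after the first true leaf expanded (postemergence). Controls received the same amount of water/DMF/Tween 20. Above-ground fresh weight was taken 10 days after treatment, in triplicate, as % damage versus control.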

Digitaria sanguinalis [2] = experiment: Herbicidal activity against hairy crabgrass Digitaria sanguinalis (hairy crabgrass) assessed as herbicidal damage at 1.5 kg/ha measured after postemergence treatment; details: post-emergence; in short: as §1
Cucumis sativus = experiment: Plant growth regulatory activity in Cucumis sativus (cucumber) seed assessed as number of root at 10 mg/L at 26 degC measured after 5 days
In short: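 Cucumber seeds were incubated at 26 °C in the dark for 72 h, then 10 cotyledons were excised and treated. Incubation continued at 26 °C in the dark for 5 days. Roots were counted, with water-only controls, in triplicate.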

Fusarium graminearum = experiment: Antifungal activity against Fusarium graminearum assessed as inhibition of mycelium growth at 50 mg/L at 26 degC measured after 72 hr
In short: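 Mycelium growth test on agar plates: 1 mL test solution (50 mg/L) mixed with 9 mL agar medium; sterile water in place of test solution for controls. 4 mm inocula cut from margins of actively growing colonies, placed at plate centre, incubated at 26 °C; mycelium diameter measured over 72 h. Inhibition % from mean hyphal diameter against control. Triplicate.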

[3] = system: Botryosphaeria berengeriana; experiment: Antifungal activity against Botryosphaeria berengeriana assessed as inhibition of mycelium growth at 50 mg/L at 26 degC measured after 72 hr
In short: (§2)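 Mycelium growth assay on agar. 1 mL test solution (50 mg/L) was poured into a 9 cm plate with 9 mL agar medium. Controls used sterile water in its place. A 4 mm plug from the margin of an actively growing colony was placed in the centre and incubated at 26 °C. Hyphal diameter was measured over 72 h, in triplicate. Inhibition % = (control diameter − treated diameter)/control diameter.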

Mycosphaerella arachidis = experiment: Antifungal activity against Mycosphaerella arachidis assessed as inhibition of mycelium growth at 50 mg/L at 26 degC measured after 72 hr; in short: as §2
Medicago sativa [4] = experiment: Herbicidal activity against Medicago sativa (alfalfa) assessed as herbicidal damage at 1.5 kg/ha measured after postemergence treatment; details: post-emergence; in short: as §1
Amaranthus retroflexus [5] = experiment: Herbicidal activity against Amaranthus retroflexus assessed as herbicidal damage at 1.5 kg/ha measured after postemergence treatment; details: post-emergence; in short: as §1
Alternaria solani = experiment: Antifungal activity against Alternaria solani assessed as inhibition of mycelium growth at 50 mg/L at 26 degC measured after 72 hr; in short: as §2
Amaranthus retroflexus [6] = experiment: Herbicidal activity against Amaranthus retroflexus assessed as herbicidal damage at 1.5 kg/ha measured after preemergence treatment; details: pre-emergence; in short: as §1
Brassica napus [7] = experiment: Herbicidal activity against rape Brassica napus (oilseed rape) assessed as herbicidal damage at 1.5 kg/ha measured after postemergence treatment; details: post-emergence; in short: as §1
Medicago sativa [8] = experiment: Herbicidal activity against Medicago sativa (alfalfa) assessed as herbicidal damage at 1.5 kg/ha measured after preemergence treatment; details: pre-emergence; in short: as §1
Digitaria sanguinalis [9] = experiment: Herbicidal activity against hairy crabgrass Digitaria sanguinalis (hairy crabgrass) assessed as herbicidal damage at 1.5 kg/ha measured after preemergence treatment; details: pre-emergence; in short: as §1
Cladosporium cucumerinum = experiment: Antifungal activity against Cladosporium cucumerinum assessed as inhibition of mycelium growth at 50 mg/L at 26 degC measured after 72 hr; in short: as §2

| Structure (SMILES) | Activity (Tobacco mosaic virus) | inhibition at 1500 g/ha (Brassica napus [1]) | inhibition at 1500 g/ha (Digitaria sanguinalis [2]) | Activity (Cucumis sativus) | inhibition at 50 µg/mL (Fusarium graminearum) | inhibition at 50 µg/mL [3] | inhibition at 50 µg/mL (Mycosphaerella arachidis) | inhibition at 1500 g/ha (Medicago sativa [4]) | inhibition at 1500 g/ha (Amaranthus retroflexus [5]) | inhibition at 50 µg/mL (Alternaria solani) | inhibition at 1500 g/ha (Amaranthus retroflexus [6]) | inhibition at 1500 g/ha (Brassica napus [7]) | inhibition at 1500 g/ha (Medicago sativa [8]) | inhibition at 1500 g/ha (Digitaria sanguinalis [9]) | inhibition at 50 µg/mL (Cladosporium cucumerinum) |
| --- | --- | --- | --- | --- | --- | --- | --- | --- | --- | --- | --- | --- | --- | --- | --- |
| CCOCCOC(=O)/C(C#N)=C(\NCC1CCOC1)C(C)C (stereo unspecified) | 4.9% | 0% | 57.6% | 14.4% | 0% | 9.1% | 17.9% | 41.3% | 37.8% | 0% | 12.6% | 88.2% | 2.3% | 0% | 5.3% |
| CCOCCOC(=O)/C(C#N)=C(\NCc1ccoc1)C(C)C | – | 0% | 0% | 11.4% | 0% | 22.7% | 30.4% | 13.2% | 27.4% | 25% | 22.1% | 51.9% | 10.5% | 33.6% | 13.2% |
| CCOCCOC(=O)/C(C#N)=C(/NCC1CCCO1)SC (stereo unspecified) | – | 0% | 0% | -0.6% | 40% | 4.5% | 17.9% | 23.4% | 37.8% | 0% | 9.5% | 47.5% | 21.8% | 35.7% | 34.2% |
| CCOCCOC(=O)/C(C#N)=C(/NCc1ccco1)SC | – | 20.7% | 13.1% | 14.4% | 36.7% | 22.7% | 16.1% | 18.6% | 30.2% | 25% | 10.5% | 22.9% | 0% | 37.8% | 15.8% |
| CCOCCOC(=O)/C(C#N)=C(/C)NCc1ccco1 | – | 8.5% | 17.2% | -0.6% | 46.7% | 22.7% | 44.6% | 5.4% | 32.3% | 0% | 3.2% | 20.1% | 12% | 42.1% | 21.1% |
| CCC/C(NCc1ccco1)=C(\C#N)C(=O)OCCOCC | – | 30.7% | 1% | 14.4% | 30% | 9.1% | 3.6% | 12.6% | 31.6% | 10.7% | 0% | 22.9% | 0% | 22.8% | 13.2% |
| CCOCCOC(=O)/C(C#N)=C(/NCC1CCOC1)SC (stereo unspecified) | – | 0% | 0% | -9.6% | 0% | 27.3% | 25% | 4.2% | 43.3% | 21.4% | 22.1% | 50.5% | 0% | 5.7% | 21.1% |
| CCOCCOC(=O)/C(C#N)=C(/C)NCC1CCOC1 (stereo unspecified) | – | 0% | 0% | -6.6% | 0% | 27.3% | 12.5% | 5.4% | 29.5% | 35.7% | 12.6% | 52.3% | 7.5% | 31.4% | 18.4% |
| CCOCCOC(=O)/C(C#N)=C(/CC)NCC1CCOC1 (stereo unspecified) | 7.2% | 34.1% | 11.1% | 41.5% | 20% | 9.1% | 39.3% | 25.7% | 51.6% | 17.9% | 4.2% | 68% | 6% | 0% | 7.9% |
| CCC/C(NCC1CCOC1)=C(\C#N)C(=O)OCCOCC (stereo unspecified) | 9.4% | 0% | 1% | 5.4% | 0% | 27.3% | 41.1% | 11.4% | 8.1% | 10.7% | 9.5% | 58.8% | 0% | 0% | 21.1% |
| CCOCCOC(=O)/C(C#N)=C(/NCc1ccoc1)SC | 8% | 0% | 5.1% | 14.4% | 36.7% | 9.1% | 12.5% | 31.1% | 28.8% | 3.6% | 8.4% | 30.8% | 16.5% | 0% | 13.2% |
| CCOCCOC(=O)/C(C#N)=C(/C)NCc1ccoc1 | – | 0% | 0% | -18.6% | 33.3% | 13.6% | 44.6% | 20.4% | 37.1% | 0% | 21.1% | 49.8% | 6.8% | 22.8% | 36.8% |
| CCOCCOC(=O)/C(C#N)=C(/CC)NCc1ccoc1 | – | 0% | 0% | 23.4% | 33.3% | 4.5% | 35.7% | 0% | 23.3% | 10.7% | 11.6% | 33.8% | 2.3% | 0% | 26.3% |
| CCC/C(NCc1ccoc1)=C(\C#N)C(=O)OCCOCC | 0% | 0% | 0% | -6.6% | 16.7% | 31.8% | 12.5% | 31.1% | 14.3% | 25% | 0% | 25.2% | 4.5% | 35.7% | 21.1% |
| CCOCCOC(=O)/C(C#N)=C(/NCc1ccc(Cl)nc1)SC | 18.3% | 68.9% | 89.9% | -3.6% | 6.7% | 22.7% | 21.4% | 41.3% | 100% | 7.1% | 13.7% | 100% | 1.5% | 18.6% | 0% |
